# Results collected from several papers.
# Compare with care: the assays were run in different laboratories.
# Method: competition with immobilised ligand
# RPS6KA4 N-terminal kinase domain: Ribosomal protein S6 kinase alpha-4, N-terminal kinase domain (RPS6KA4, Homo sapiens, UniProt O75676)
# RPS6KA4 C-terminal kinase domain: Ribosomal protein S6 kinase alpha-4, C-terminal kinase domain (RPS6KA4, Homo sapiens, UniProt O75676)
SMILES,target,test,setting,remaining binding
CNCc1ccccc1-c1csc([C@@H](C)Nc2nc(C)nc3cc(OC)c(OC)cc23)c1,RPS6KA4 N-terminal kinase domain,cell-free assay,1 µM,100%
COc1cnc(Nc2cccc(S(N)(=O)=O)c2)nc1N1CCN(c2ccccc2)C(=O)C1,RPS6KA4 N-terminal kinase domain,binding,1 µM,100%
Nc1ncc2c(n1)-c1c([nH]c3ccc(C#CC4CC4)cc13)CCCC2,RPS6KA4 C-terminal kinase domain,binding,1 µM,93%
O=C(NCCCC1CCCCC1)c1ccc(CNC(=O)c2cnn(-c3ccccc3)c2C(F)(F)F)cc1,RPS6KA4 C-terminal kinase domain,cell-free assay,0.1 µM,90%
O=C(c1ccc(Nc2nccc(-c3cc4ccccc4s3)n2)cc1)N1CCC(N2CCCC2)CC1,RPS6KA4 N-terminal kinase domain,binding,1 µM,100%
O=C(Nc1c[nH]nc1C(=O)NC1CCNCC1)c1cc(F)cc(F)c1,RPS6KA4 C-terminal kinase domain,binding,1 µM,34%
CNC(=O)[C@@H]1CC[C@@H](n2c(-c3ccc4cnccc4c3)nc3ccc(C(=O)NCc4cccc(C(N)=O)c4)cc32)C1,RPS6KA4 N-terminal kinase domain,binding,1 µM,100%
O=C(NCCCN1CCOCC1)c1ccc(Nc2nccc(-c3cc4ccccc4s3)n2)cc1,RPS6KA4 C-terminal kinase domain,binding,1 µM,19%
N[C@@H]1CCN(c2nccc(-c3cnn4ncccc34)n2)C1,RPS6KA4 C-terminal kinase domain,binding,1 µM,100%
C[C@@]1(Cc2ccc(C#N)cc2)C(=O)N(c2cc(Cl)cc(Cl)c2)c2ncc(C(=O)NC3(c4nc(C5CCC5)no4)CC3)n21,RPS6KA4 C-terminal kinase domain,cell-free assay,1 µM,100%
O=C(NCCCN1CCOCC1)c1ccc(Nc2ncc(Cl)c(-c3ccc(Cl)s3)n2)cc1,RPS6KA4 N-terminal kinase domain,binding,1 µM,100%
CCN1CCN(Cc2ccc(C(=O)Nc3ccc(C)c(Oc4ccc5c(c4)CC(=O)N5)c3)cc2C(F)(F)F)CC1,RPS6KA4 C-terminal kinase domain,binding,1 µM,100%
C[C@@H](c1ccc(-n2cnc3c(N)ncnc32)cc1)N1CCc2nn(C)c(Cc3ccccc3)c2C1=O,RPS6KA4 N-terminal kinase domain,binding,0.1 µM,84%
F[C@@H]1CCN(c2nccc(-c3cnn4ncccc34)n2)C1,RPS6KA4 N-terminal kinase domain,binding,1 µM,90%
O=C(c1ccc(Nc2ncc(Cl)c(-c3cc4ccccc4s3)n2)cc1)N1CCC(N2CCCC2)CC1,RPS6KA4 N-terminal kinase domain,binding,1 µM,100%
c1cncc(-c2cccc(Nc3nccc(NC4CCCCC4)n3)c2)c1,RPS6KA4 C-terminal kinase domain,binding,10 µM,100%
O=C(NCC1CCOCC1)c1n[nH]cc1NC(=O)c1c(F)cccc1F,RPS6KA4 C-terminal kinase domain,binding,1 µM,29%
C[C@H]1CCN(c2nccc(-c3cnn4ncccc34)n2)C1,RPS6KA4 C-terminal kinase domain,binding,1 µM,56%
FC(F)(F)Oc1cccc(-c2cnc3ccc(-c4ccncc4)nn23)c1,RPS6KA4 C-terminal kinase domain,binding,5 µM,87%
Cc1cnc(Nc2ccc(C(=O)N3CCC(N4CCCC4)CC3)cc2)nc1-c1cc2ccccc2s1,RPS6KA4 N-terminal kinase domain,binding,1 µM,100%
COc1cnc(Nc2cccc(S(N)(=O)=O)c2)nc1N1CCN(c2ccccc2)CC1,RPS6KA4 C-terminal kinase domain,binding,1 µM,89%
CN(CCCC(F)(F)F)c1nccc(-c2cnn3ncccc23)n1,RPS6KA4 N-terminal kinase domain,binding,1 µM,100%
COc1ccc2c(c1)O[C@@H](c1ccc(OC)c(OC)c1)C[C@H]2NC(=O)C1(c2ccc3c(c2)OC(F)(F)O3)CC1,RPS6KA4 C-terminal kinase domain,cell-free assay,1 µM,81%
COc1ncc2cc3ccccc3nc2c1C#N,RPS6KA4 C-terminal kinase domain,cell-free assay,5 µM,58%
COc1ccnn2ncc(-c3ccnc(N(C)C)n3)c12,RPS6KA4 N-terminal kinase domain,binding,1 µM,97%
C=CC(=O)N1CCC(C(=O)NCC(=O)N2CCN(c3nc(-c4cnc(N)nc4C(F)F)nc(N4CCOCC4)n3)CC2)CC1,RPS6KA4 N-terminal kinase domain,binding,1 µM,82%
CO[C@@H](C)c1c(Nc2ccc([C@H](N(C)C(=O)C3CCS(=O)(=O)CC3)C(F)(F)F)cc2)cnc2cc(Cl)nn12,RPS6KA4 N-terminal kinase domain,cell-free assay,1 µM,86%
Cc1cnn2ncc(-c3ccnc(N(C)C)n3)c2c1,RPS6KA4 N-terminal kinase domain,binding,1 µM,97%
O=C(N1CCS(=O)(=O)CC1)N1C[C@H](c2ccc(OC(F)(F)F)cc2)C[C@H](c2nc(C3CC3)no2)C1,RPS6KA4 N-terminal kinase domain,cell-free assay,1 µM,100%
O=C(c1ccc(Nc2ncc(Cl)c(-c3ccc(Cl)s3)n2)cc1)N1CCC(N2CCCC2)CC1,RPS6KA4 N-terminal kinase domain,binding,1 µM,100%
c1cnn2ncc(-c3ccnc(N4CCC45COC5)n3)c2c1,RPS6KA4 C-terminal kinase domain,binding,1 µM,55%
CN(C(=O)c1ccccc1)c1cc(N(C)c2ccc3c(c2)CCc2ccc(C(=O)NCCN4CCOCC4)cc2C3=O)ccc1F,RPS6KA4 N-terminal kinase domain,cell-free assay,1 µM,59%
CN(C)c1nccc(-c2cnc3ncccn23)n1,RPS6KA4 C-terminal kinase domain,binding,1 µM,62%
O=C(NCc1ncc(C(F)(F)F)cc1Cl)c1ccc2c(c1)C1(CCS(=O)(=O)CC1)[C@@H](C1CC1)N2S(=O)(=O)c1ccc(F)cc1,RPS6KA4 C-terminal kinase domain,cell-free assay,1 µM,84%
